From ChEMBL document CHEMBL1126849, “Synthesis of A-ring fluorinated derivatives of (17 alpha,20E/Z)-[125I]iodovinylestradiols: effect on receptor binding and receptor-mediated target tissue uptake” (J Med Chem, 1993)

Experiments:
[1] = tested on: Rattus norvegicus; assay: Biodistribution in blood of immature female rat after 5 hour administration of 3 micro Ci (111 kBq) in the absence of 60 microg estradiol; type: ADME, organism-based; conditions: in vivo
Procedure, shortened: (§1)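 Immature female Long Evans rats (21–24 days, 45–70 g), unanesthetized in retention cages, given 3 µCi (111 kBq) 125I-labeled steroid i.v. via lateral tail vein. Vehicle was ethanol diluted in saline containing 1% Tween-80, giving 9% ethanol final. The blocking group received 60 µg unlabeled estradiol co-injected. Rats were killed under ether by axillary bleeding, and tissues were KCl-washed and gamma-counted. Data are %ID/g, mean ± SE, n=3–5.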

[2] = tested on: Rattus norvegicus; assay: Biodistribution in spleen of immature female rat after 1 hr administration of 3 micro Ci (111 kBq) in the presence of (+E2); type: ADME, organism-based; conditions: in vivo
Procedure, shortened: (§2)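 Immature female Long Evans rats (21–24 days, 45–70 g), three to five per group, given 125I-labeled steroid (3 μCi, 111 kBq) by lateral tail vein without anesthesia. Vehicle: ethanol diluted in saline with 1% Tween-80, final ethanol 9%, 0.22 μm filtered. +E2 groups received 60 μg unlabeled estradiol co-injected. Killed under ether at set times; tissues KCl-washed, blotted, weighed, gamma counted; %ID/g, mean with SE.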

[3] = tested on: Rattus norvegicus; assay: Biodistribution in kidney of immature female rat after 12 hour administration of 3 micro Ci (111 kBq) in the absence of 60 microg estradiol; type: ADME, organism-based; conditions: in vivo; procedure, shortened: as §1
[4] = tested on: Rattus norvegicus; assay: Biodistribution in muscle of immature female rat after 1 hr administration of 3 micro Ci (111 kBq) in the presence of (+E2); type: ADME, organism-based, Muscle tissue; conditions: in vivo; procedure, shortened: as §2
[5] = tested on: Rattus norvegicus; assay: Biodistribution in spleen of immature female rat after 3 hour administration of 3 micro Ci (111 kBq) in the absence of 60 microg estradiol; type: ADME, organism-based; conditions: in vivo; procedure, shortened: as §2
[6] = tested on: Rattus norvegicus; assay: Biodistribution in uterus of immature female rat after 12 hour administration of 3 micro Ci (111 kBq) in the absence of 60 microg estradiol; type: ADME, organism-based; conditions: in vivo
Procedure, shortened: (§3)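 Immature female Long Evans rats (21–24 days, 45–70 g), 3–5 per group, unanesthetized in retention cages, given 3 μCi (111 kBq) 125I-labeled steroid by lateral tail vein. Vehicle: ethanol diluted with saline containing 1% Tween-80, final ethanol 9%. +E2 group co-injected 60 μg unlabeled estradiol (1 h only). Killed under ether; tissues KCl-washed, weighed, gamma-counted. Output: %ID/g (mean, SE) and uterus to blood or nontarget (muscle, spleen, lungs) ratios.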

[7] = tested on: Rattus norvegicus; assay: Biodistribution in fat of immature female rat after 3 hour administration of 3 micro Ci (111 kBq) in the absence of 60 microg estradiol; type: ADME, organism-based, Adipose tissue; conditions: in vivo; procedure, shortened: as §1
[8] = tested on: Rattus norvegicus; assay: Biodistribution in muscle of immature female rat after 5 hour administration of 3 micro Ci (111 kBq) in the absence of 60 microg estradiol; type: ADME, organism-based, Muscle tissue; conditions: in vivo; procedure, shortened: as §2
[9] = target: T1, Estrogen receptor (Mus musculus) (UniProt O08537+P19785); assay: Relative binding affinity (RBA) for murine cytoplasmic estrogen receptor at 4C for 18 hr; type: protein assay
T1 sequence (O08537 whole entry, looked up): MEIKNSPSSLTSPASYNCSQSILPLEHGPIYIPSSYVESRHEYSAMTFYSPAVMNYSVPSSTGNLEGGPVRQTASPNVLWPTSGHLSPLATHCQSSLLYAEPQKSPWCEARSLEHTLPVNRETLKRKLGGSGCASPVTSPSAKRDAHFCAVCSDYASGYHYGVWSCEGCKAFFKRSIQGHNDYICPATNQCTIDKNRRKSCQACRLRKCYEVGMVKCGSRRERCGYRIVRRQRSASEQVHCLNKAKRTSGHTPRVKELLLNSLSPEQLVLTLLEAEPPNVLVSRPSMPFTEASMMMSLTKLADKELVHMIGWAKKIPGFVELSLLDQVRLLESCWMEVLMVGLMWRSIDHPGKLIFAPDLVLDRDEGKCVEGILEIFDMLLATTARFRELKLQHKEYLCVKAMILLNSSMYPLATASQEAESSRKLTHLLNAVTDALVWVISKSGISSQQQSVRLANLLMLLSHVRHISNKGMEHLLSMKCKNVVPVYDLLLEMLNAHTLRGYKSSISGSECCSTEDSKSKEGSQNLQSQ
T1 sequence (P19785 whole entry, looked up): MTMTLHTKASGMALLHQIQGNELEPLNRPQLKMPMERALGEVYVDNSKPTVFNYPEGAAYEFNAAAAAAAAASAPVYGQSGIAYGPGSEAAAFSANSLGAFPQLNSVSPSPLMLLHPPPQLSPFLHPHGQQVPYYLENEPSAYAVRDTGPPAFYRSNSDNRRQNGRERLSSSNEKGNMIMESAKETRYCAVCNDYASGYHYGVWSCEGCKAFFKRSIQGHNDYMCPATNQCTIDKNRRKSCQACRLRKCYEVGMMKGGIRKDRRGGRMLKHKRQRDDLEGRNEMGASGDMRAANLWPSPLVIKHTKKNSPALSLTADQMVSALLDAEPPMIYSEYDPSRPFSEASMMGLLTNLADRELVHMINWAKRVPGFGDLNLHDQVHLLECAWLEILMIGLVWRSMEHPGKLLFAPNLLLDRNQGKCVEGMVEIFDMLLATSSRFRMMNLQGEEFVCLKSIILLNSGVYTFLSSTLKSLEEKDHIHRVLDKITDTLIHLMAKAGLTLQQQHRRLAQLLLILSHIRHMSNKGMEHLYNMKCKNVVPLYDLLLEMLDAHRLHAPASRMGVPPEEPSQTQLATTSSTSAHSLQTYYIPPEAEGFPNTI
Procedure, shortened: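 Competitive binding on murine uterine cytoplasmic extract with 20 nM [3H]estradiol and competitor steroids at 2 nM–20 μM, incubated 18 h at 0–4 °C. RBA = 100 × ratio of […] concentration giving 50% competition for specific binding. Mean of three experiments with SD.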

[10] = target: T1, Estrogen receptor (Mus musculus); assay: Relative binding affinity (RBA) for murine cytoplasmic estrogen receptor at 4C for 2 hr; type: protein assay
Procedure, shortened: (§4)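 Murine uterine cytoplasmic extract incubated 2 h at 4 °C or at 25 °C with 20 nM [3H]estradiol and competitors at 2 nM–20 μM. RBA is taken as 100 × the ratio of competitor to unlabeled estradiol concentration needed for 50% competition of specific [3H]estradiol binding.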

[11] = target: T1, Estrogen receptor (Mus musculus); assay: Relative binding affinity (RBA) for murine cytoplasmic estrogen receptor at 25 degree C for 2 hr; type: protein assay; procedure, shortened: as §4
[12] = tested on: Rattus norvegicus; assay: Biodistribution in uterus of immature female rat after 3 hour administration of 3 micro Ci (111 kBq) in the absence of 60 microg estradiol; type: ADME, organism-based; conditions: in vivo; procedure, shortened: as §3
[13] = tested on: Rattus norvegicus; assay: Biodistribution in thyroid of immature female rat after 1 hr administration of 3 micro Ci (111 kBq) in the presence of (+E2); type: ADME, organism-based, Thyroid gland; conditions: in vivo; procedure, shortened: as §2
[14] = tested on: Rattus norvegicus; assay: Biodistribution in uterus of immature female rat after 1 hr administration of 3 micro Ci (111 kBq) in the presence of (+E2); type: ADME, organism-based; conditions: in vivo; procedure, shortened: as §3
[15] = tested on: Rattus norvegicus; assay: Biodistribution in thyroid of immature female rat after 5 hour administration of 3 micro Ci (111 kBq) in the absence of 60 microg estradiol; type: ADME, organism-based, Thyroid gland; conditions: in vivo; procedure, shortened: as §2
[16] = tested on: Rattus norvegicus; assay: Biodistribution in lungs of immature female rat after 1 hr administration of 3 micro Ci (111 kBq) in the presence of (+E2); type: ADME, organism-based, Lung; conditions: in vivo; procedure, shortened: as §1
[17] = tested on: Rattus norvegicus; assay: Biodistribution in liver of immature female rat after 1 hr administration of 3 micro Ci (111 kBq) in the absence of 60 microg estradiol; type: ADME, organism-based; conditions: in vivo; procedure, shortened: as §1
[18] = tested on: Rattus norvegicus; assay: Biodistribution in liver of immature female rat after 1 hr administration of 3 micro Ci (111 kBq) in the presence of (+E2); type: ADME, organism-based; conditions: in vivo; procedure, shortened: as §1
[19] = tested on: Rattus norvegicus; assay: Biodistribution in liver of immature female rat after 12 hour administration of 3 micro Ci (111 kBq) in the absence of 60 microg estradiol; type: ADME, organism-based; conditions: in vivo; procedure, shortened: as §1
[20] = tested on: Rattus norvegicus; assay: Biodistribution in blood of immature female rat after 3 hour administration of 3 micro Ci (111 kBq) in the absence of 60 microg estradiol; type: ADME, organism-based; conditions: in vivo; procedure, shortened: as §1
[21] = tested on: Rattus norvegicus; assay: Biodistribution in kidney of immature female rat after 1 hr administration of 3 micro Ci (111 kBq) in the presence of (+E2); type: ADME, organism-based; conditions: in vivo; procedure, shortened: as §1
[22] = tested on: Rattus norvegicus; assay: Biodistribution in uterus / blood of immature female rat after 1 hr administration of 3 micro Ci (111 kBq) in the absence of 60 microg estradiol; type: ADME, organism-based; conditions: in vivo
Procedure, shortened: (§5)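 Same in vivo procedure: immature female Long Evans rats (21–24 days), three to five per group, 3 μCi (111 kBq) tracer i.v. via tail vein in 9% ethanol/saline/1% Tween-80, ± 60 μg estradiol co-injected at 1 h. Uterus %ID/g (gamma counting) divided by blood, or by nontarget organ (muscle, spleen, lungs), %ID/g to give ratios.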

[23] = tested on: Rattus norvegicus; assay: Biodistribution in uterus of immature female rat after 5 hour administration of 3 micro Ci (111 kBq) in the absence of 60 microg estradiol; type: ADME, organism-based; conditions: in vivo; procedure, shortened: as §3
[24] = tested on: Rattus norvegicus; assay: Biodistribution in lungs of immature female rat after 3 hour administration of 3 micro Ci (111 kBq) in the absence of 60 microg estradiol; type: ADME, organism-based, Lung; conditions: in vivo; procedure, shortened: as §2
[25] = tested on: Rattus norvegicus; assay: Biodistribution in uterus / spleen, muscle, lungs of immature female rat after 12 hour administration of 3 micro Ci (111 kBq) in the absence of 60 microg estradiol; type: ADME, organism-based; conditions: in vivo; procedure, shortened: as §3
[26] = tested on: Rattus norvegicus; assay: Biodistribution in uterus / spleen, muscle, lungs of immature female rat after 5 hour administration of 3 micro Ci (111 kBq) in the absence of 60 microg estradiol; type: ADME, organism-based; conditions: in vivo; procedure, shortened: as §3
[27] = tested on: Rattus norvegicus; assay: Biodistribution in uterus / spleen, muscle, lungs of immature female rat after 1 hr administration of 3 micro Ci (111 kBq) in the absence of 60 microg estradiol; type: ADME, organism-based; conditions: in vivo; procedure, shortened: as §5
[28] = tested on: Rattus norvegicus; assay: Biodistribution in uterus / blood of immature female rat after 12 hour administration of 3 micro Ci (111 kBq) in the absence of 60 microg estradiol; type: ADME, organism-based; conditions: in vivo; procedure, shortened: as §5
[29] = tested on: Rattus norvegicus; assay: Biodistribution in liver of immature female rat after 3 hour administration of 3 micro Ci (111 kBq) in the absence of 60 microg estradiol; type: ADME, organism-based; conditions: in vivo; procedure, shortened: as §1

Row | SMILES | ID/g [1] | ID/g [2] | ID/g [3] | ID/g [4] | ID/g [5] | ID/g [6] | ID/g [7] | ID/g [8] | ID/g [12] | ID/g [13] | ID/g [14] | ID/g [15] | ID/g [16] | ID/g [17] | ID/g [18] | ID/g [19] | ID/g [20] | ID/g [21] | uterus-to-blood ratio of %ID/g [22] | ID/g [23] | further results
1 | C[C@]12CC[C@@H]3c4cc(F)c(O)cc4CC[C@H]3[C@@H]1CC[C@@]2(O)/C=C/I | 0.29% | 0.56% | 0.06% | 0.54% | 0.32% | 0.08% | 3.17% | 0.28% | 0.53% | 22% | 0.52% | 43.46% | 0.93% | 3.95% | 3.86% | 1.58% | 0.42% | 0.66% | 2.21% | 0.34% | RBA [9]: 6.2; RBA [10]: 30.4; RBA [11]: 5.3; ID/g [24]: 0.48%
2 | C[C@@H]1Cc2cc(O)c(F)cc2[C@H]2CC[C@@]3(C)[C@@H](CC[C@@]3(O)/C=C/I)[C@H]12 | 0.17% | 0.45% | 0.15% | 0.31% | 0.43% | 0.35% | 1.36% | 0.21% | 0.85% | 114% | 0.39% | 203% | 0.53% | 2.29% | 2.28% | 1% | 0.2% | 0.49% | 4.49% | 0.63% | uterus to nontarget tissue ratio [25]: 2.55%; uterus to nontarget tissue ratio [26]: 3.61%; uterus-to-nontarget tissue uptake ratio [27]: 3.3%; Uterus-to-blood radioactivity ratio (dimensionless) [28]: 2.99%; ID/g [29]: 1.53%; ID/g [24]: 0.28%
3 | C[C@@H]1Cc2c(ccc(O)c2F)[C@H]2CC[C@@]3(C)[C@@H](CC[C@@]3(O)/C=C/I)[C@H]12 | 0.39% | 1.29% | 0.32% | 0.97% | 0.91% | 3.02% | 4% | 0.56% | 5.29% | 56% | 1.14% | 114% | 1.86% | 4.36% | 5.84% | 1.57% | 0.32% | 1.82% | 12.53% | 6.44% | uterus to nontarget tissue ratio [25]: 15.57%; uterus to nontarget tissue ratio [26]: 9.38%; uterus-to-nontarget tissue uptake ratio [27]: 5.03%; Uterus-to-blood radioactivity ratio (dimensionless) [28]: 17.87%; ID/g [29]: 3.44%; ID/g [24]: 0.93%
4 | C[C@@H]1Cc2c(ccc(O)c2F)[C@H]2CC[C@@]3(C)[C@@H](CC[C@@]3(O)/C=C\I)[C@H]12 | 0.36% | 0.69% | 0.29% | 0.44% | 0.72% | 3.45% | 1.42% | 0.34% | 4.11% | 98% | 0.5% | 380% | 0.67% | 1.35% | 1.54% | 0.8% | 0.39% | 0.79% | 8.35% | 4.39% | uterus to nontarget tissue ratio [25]: 17.02%; ID/g [26]: 9.44%; ID/g [27]: 5.41%; Uterus-to-blood radioactivity ratio (dimensionless) [28]: 16.64%; ID/g [29]: 1.18%; ID/g [24]: 0.46%
